From PubChem BioAssay
An excerpt weighted towards active compounds, which were near 1.5% of everything screened.
S100A4 inh HTS = blocks human S100A4 binding to myosin IIA peptide; 360,000 compounds, 0.14% hits; S100A4/TAMRA-MyoIIA peptide fluorescence polarization; inhibition, % at 10.7 µM; P26447;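 active = mean inhibition of at least 70% across replicates, with every replicate also reaching that level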
Target sequence (P26447 whole entry, looked up): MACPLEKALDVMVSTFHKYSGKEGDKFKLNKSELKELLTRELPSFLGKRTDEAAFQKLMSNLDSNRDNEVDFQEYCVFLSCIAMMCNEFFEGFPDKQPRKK
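incubation = readout 5 min after mixing, signal stable up to 60 min | system = S100A4 monomer protein | buffer or medium = HEPES pH 7.2 with CaCl2, KCl, NaCl, DTT, Triton | benchmarks = neutral control DMSO, positive control TFP | also added = fluorescent myosin IIA peptide, 5 nM | compound dosing = one concentration per compound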
PKA-R2B act = activates the human PKA-R2B holoenzyme complex. AID 504700. P22694+P31323. 340,000 compounds, 0.079% hits. PKA-R2B holoenzyme dissociation, Cy5-IP20 fluorescence polarization; R2B truncated from residue 108, S112A mutant; 0% DMSO only, 100% 113 µM cGMP. activation, % at 11.4 µM;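 active = activation above a cutoff set at the mean over all compounds plus 3 SD, cut at about 18% in these data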;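 also: higher means more holoenzyme dissociation and a rise in polarization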
Target sequence (P31323 whole entry, looked up, other chains not shown, the tested form may be a part): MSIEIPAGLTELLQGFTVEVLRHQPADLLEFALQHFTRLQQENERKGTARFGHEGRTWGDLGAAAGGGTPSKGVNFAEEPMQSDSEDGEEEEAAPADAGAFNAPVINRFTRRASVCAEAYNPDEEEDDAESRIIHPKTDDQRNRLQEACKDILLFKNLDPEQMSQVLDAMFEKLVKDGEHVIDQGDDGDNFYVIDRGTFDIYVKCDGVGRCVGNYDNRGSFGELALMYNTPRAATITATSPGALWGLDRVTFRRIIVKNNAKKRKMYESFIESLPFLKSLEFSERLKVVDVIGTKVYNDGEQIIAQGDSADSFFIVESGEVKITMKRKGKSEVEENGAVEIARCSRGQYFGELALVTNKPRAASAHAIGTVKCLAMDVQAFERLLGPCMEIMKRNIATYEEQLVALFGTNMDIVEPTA
SIRT5 block = inhibitors of human sirtuin-5 desuccinylase; Purified SirT5, succinyl-peptide AMC, trypsin-coupled fluorescence; 330,000 compounds, 1.1% hits; inhibition, % at 15 µM; in the data active = inhibition above about 15%
CRFR2-BP antag = blocks CRF-induced signaling of the CRF-BP/CRF-R2 complex; HEK293 CRF-R2/CRF-BP, CRF-induced calcium fluorescence; inhibition, % at 11.8 µM; 350,000 compounds, 0.59% hits;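 active = inhibition of the ligand-induced calcium signal above about 50% at the single tested concentration, limit read from the data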
PKA-R1A activ = PKA-R1A complex activation; P00514+P68181; activation, % at 11.4 µM; 340,000 compounds, 0.083% hits; PKA-R1A dissociation, Cy5-IP20 fluorescence polarization; scaled: DMSO 0%, 113 µM cGMP 100%;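 active = percent activation above the mean of all tested compounds plus 3 SD, cut at about 19% in these data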;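 also: higher means more PKAc released from R1A so a rise in polarization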
* hit, by the source's call; · = no result given.

SMILES	S100A4 inh HTS	PKA-R2B act	SIRT5 block	CRFR2-BP antag	PKA-R1A activ
O=C(Nc1cc(F)ccc1F)N1CCCCN2[C@H](CO)[C@H](c3ccc(-c4ccccc4)cc3)[C@H]2C1	-3	·	29*	·	·
CCOC(=O)c1nnn(-c2nonc2N)c1CN(C)C1CCCCC1	·	11	·	60*	-9
C[C@H]1CN([C@@H](C)CO)C(=O)c2cc(-c3cccnc3)cnc2O[C@@H]1CN(C)C(=O)Nc1ccc2c(c1)OCO2	-8	·	0	·	·
Cc1noc(C)c1S(=O)(=O)Nc1ccc2c(c1)C(=O)N([C@H](C)CO)C[C@H](C)[C@@H](CN(C)Cc1ccc(C(F)(F)F)cc1)O2	-3	·	-5	·	·
CC(C)CC#Cc1cnc2c(c1)C(=O)N([C@H](C)CO)C[C@@H](C)[C@@H](CN(C)S(=O)(=O)c1cn(C)cn1)O2	2	·	-4	·	·
COc1cc(/C=C2\C(=N)N3N=C(S(C)(=O)=O)SC3=NC2=O)ccc1OCCOc1ccc(C)cc1	8	-4	8	72*	2
CC(=O)N1[C@@H]2Cn3c(cccc3=O)[C@H]1[C@@H](C(=O)N[C@H](C)c1ccccc1)[C@@H]2CO	13	·	-5	·	·
CCCNC(=O)[C@@H]1[C@@H](CO)[C@@H]2Cn3c(ccc(-c4ccccc4F)c3=O)[C@H]1N2C(=O)CC	-11	·	-13	·	·
O=C(CSc1nc2ccccc2n1CCc1ccccc1)NC1CCS(=O)(=O)C1 (stereo not drawn)	·	-3	·	60*	-6
CC(=O)OCC(=O)[C@@]12OC(C)(C)O[C@@H]1C[C@H]1[C@@H]3C[C@H](F)C4=CC(=O)C=C[C@]4(C)[C@@]3(F)[C@@H](O)C[C@@]12C	9	·	·	-22	·
COC(=O)c1ccc(COc2ccc(/C=C(\C#N)c3nc4ccccc4[nH]3)cc2OC)o1	·	-3	·	-35	-4
CC(=O)c1ccccc1NC(=O)Cn1c(=O)cnc2ccccc21	-1	0	1	72*	-9
O=C(/C=C/c1ccccc1[N+](=O)[O-])N1CCOCC1	1	-7	-2	63*	16
C[C@H]1CN([C@@H](C)CO)S(=O)(=O)c2ccc(/C=C/c3ccccc3)cc2O[C@@H]1CN(C)C(=O)NC1CCCCC1	3	·	30*	·	·
C[C@H]1CN([C@@H](C)CO)C(=O)c2cc(NC(=O)CCC(F)(F)F)ccc2O[C@H]1CN(C)C	-7	·	17*	·	·
CCOC(=O)C1CCCN(C2CC(=O)N(c3ccccc3)C2=O)C1 (stereo not drawn)	-1	9	-5	67*	8
CC=Cc1ccc2n(c1=O)C[C@H]1[C@H](CO)[C@@H](C(=O)N3CCCCC3)N(Cc3ccccc3)[C@@H]21 (mixture of isomers)	23	·	7	·	·
O=C(NCC[C@@H]1CC[C@@H](NS(=O)(=O)c2cccc(F)c2)[C@H](CO)O1)C1CCOCC1	4	·	5	·	·
O=C1CC2(CCCCC2)Oc2ccccc21	3	-17	31*	-6	-4
O=C(C[C@H]1C[C@H]2c3cc(NC(=O)C4CCOCC4)ccc3O[C@H]2[C@@H](CO)O1)NCc1ccncc1	4	·	-10	·	·
Cc1ccc(S(=O)(=O)Nc2ccc3c(c2)C(=O)N([C@H](C)CO)C[C@@H](C)[C@@H](CN(C)S(=O)(=O)c2ccc(F)cc2)OCCCC[C@H](C)O3)cc1	-11	·	13	·	·
Cc1[nH]n(C(N)=S)c(=O)c1N=Nc1cc(-c2ccc(Br)cc2)[nH]n1	0	·	8	80*	·
Fc1ccc(-c2nnc3n2CCCCC3)cc1	-2	·	17*	-10	·
C[C@@H]1CN([C@@H](C)CO)S(=O)(=O)c2ccc(C#Cc3ccccc3F)cc2O[C@@H]1CN(C)C(=O)c1ccc2c(c1)OCO2	-9	·	26*	·	·
Cc1ccc(S(=O)(=O)N[C@H]2C=C[C@@H](CC(=O)O)O[C@@H]2CO)cc1	3	·	3	·	·
SMILES	S100A4 inh HTS	PKA-R2B act	SIRT5 block	CRFR2-BP antag	PKA-R1A activ
CCOC(=O)c1c(C(F)(F)C(F)(F)C(F)(F)C(F)(F)F)n[nH]c1C	·	1	·	54*	-4
COCCn1nnnc1C(c1cc2cc(C)ccc2[nH]c1=O)N1CCCCCC1 (stereo not drawn)	·	3	·	-42	-12
CO[C@@H]1CN(C)C(=O)c2cc(NC(C)=O)ccc2OC[C@@H](C)N(CCc2ccccc2)C[C@@H]1C	-3	·	0	·	·
c1nc(N2CCOCC2)c2c3c(sc2n1)CCCC3	5	5	36*	-9	-9
O=c1c(Cl)c(NCc2ccco2)cnn1C12CC3CC(CC(C3)C1)C2	1	3	-5	-18	11
COc1ccc(S(=O)(=O)Nc2ccc3c(c2)C(=O)N([C@H](C)CO)C[C@@H](C)[C@H](CN(C)Cc2ccc(Oc4ccccc4)cc2)O3)cc1	24	·	22*	·	·
COc1ccc(Br)cc1/C=N/Nc1cccc(C(=O)O)c1	0	-2	1	35	-1
CC(C)(C)S(=O)(=O)/C(C#N)=N/Nc1ccc(Cl)cc1	0	0	1	65*	9
O=C(NC[C@H]1CC[C@@H]2[C@@H](CN2S(=O)(=O)c2ccccc2[N+](=O)[O-])O1)c1cccnc1	-3	·	1	·	·
O=C(CC(C(=O)O)c1c[nH]c2ccccc12)c1ccccc1 (stereo not drawn)	-5	2	17*	-1	1
Cn1ccnc1SC(C(=O)O)c1ccccc1 (stereo not drawn)	-17	-7	102*	1	-2
CCCNC(=O)N[C@H]1CC[C@@H](CC(=O)NC2CCCCC2)O[C@H]1CO	-31	·	1	·	·
COc1ccc(CC(=O)NCC2CCCN(Cc3ccccc3Cl)C2)cc1 (stereo not drawn)	-4	-10	17*	7	-4
CN1C(=O)c2cc(NC(=O)c3cccs3)ccc2OC[C@H]2O[C@H](CC(=O)N3CCCCC3)CC[C@H]21	5	·	-3	·	·
Cc1c(N=NC2=C(O)CCCC2=O)c(=O)n(-c2ccccc2)n1C	-11	-3	26*	19	-4
CC(C)NC(=O)Nc1cccc2c1O[C@@H](CN(C)C(=O)Nc1ccc3c(c1)OCO3)[C@@H](C)CN([C@H](C)CO)C2=O	-2	·	3	·	·
O=C(Nc1cccc(S(=O)(=O)Nc2ccccc2F)c1)c1ccc2ccccc2n1	1	1	-2	19	-2
